Measured values collected from several papers.
Protocols differ between the studies behind these lines.
Target: Proto-oncogene tyrosine-protein kinase ROS (ROS1, Homo sapiens, UniProt P08922)

For `COc1cnc(Nc2cccc(S(N)(=O)=O)c2)nc1N1CCN(c2ccccc2)CC1`, the remaining binding was 99% (binding, competition with immobilised ligand; 1 µM).
The remaining binding of `N#CC1(c2ccccn2)CCN(Cc2cc(C(=O)N3CCCC3)c(=O)n3ccccc23)CC1` is reported as 97% (cell-free assay, competition with immobilised ligand; 1 µM).
`c1cnn2ncc(-c3ccnc(N4CCC45COC5)n3)c2c1` gave a remaining binding of 100% (binding; 1 µM).
`CO[C@H]1CC[C@H](CNc2ccc(S(=O)(=O)NC(=O)c3ccc(N4CCN(CC5=C(c6ccc(Cl)cc6)CC(C)(C)CC5)CC4)cc3Oc3cnc4[nH]ccc4c3)cc2[N+](=O)[O-])CC1` has a remaining binding of 72% (cell-free assay, competition with immobilised ligand; 1 µM).
With `O=C(c1ccc(Nc2ncc(Cl)c(-c3ccc(Cl)s3)n2)cc1)N1CCC(N2CCCC2)CC1` the remaining binding was 37% (binding, competition with immobilised ligand; 1 µM).
For `O=C(NCC1CCOCC1)c1n[nH]cc1NC(=O)c1c(F)cccc1F`, the remaining binding was 100% (binding, competition with immobilised ligand; 1 µM).
The remaining binding of `Cc1cnn2ncc(-c3ccnc(N(C)C)n3)c2c1` is reported as 100% (binding; 1 µM).
`CNC(=O)[C@@H]1CC[C@@H](n2c(-c3ccc4cnccc4c3)nc3ccc(C(=O)NCc4cccc(C(N)=O)c4)cc32)C1` gave a remaining binding of 100% (binding, competition with immobilised ligand; 1 µM).
`O=C(NCCCN1CCOCC1)c1ccc(Nc2ncc(Cl)c(-c3ccc(Cl)s3)n2)cc1` gave a remaining binding of 47% (binding, competition with immobilised ligand; 1 µM).
`O=S(=O)(NC1CCC(c2cc(F)ccc2F)(S(=O)(=O)c2ccc(Cl)cc2)CC1)C(F)(F)F` (stereo not shown) gave a remaining binding of 100% (cell-free assay, competition with immobilised ligand; 1 µM).
With `C[C@H]1CCN(c2nccc(-c3cnn4ncccc34)n2)C1` the remaining binding was 91% (binding; 1 µM).
With `O=C(NCCCC1CCCCC1)c1ccc(CNC(=O)c2cnn(-c3ccccc3)c2C(F)(F)F)cc1` the remaining binding was 100% (cell-free assay, competition with immobilised ligand; 0.1 µM).
`CN(C)c1nccc(-c2cnc3ncccn23)n1` gave a remaining binding of 71% (binding; 1 µM).
For `CC(C)(O)c1cncc(-c2nc3ccc(F)cc3n2C2CC2)c1`, the remaining binding was 100% (cell-free assay, competition with immobilised ligand; 1 µM).
For `C[C@@H](c1ccc(-n2cnc3c(N)ncnc32)cc1)N1CCc2nn(C)c(Cc3ccccc3)c2C1=O`, the remaining binding was 100% (binding, competition with immobilised ligand; 0.1 µM).
With `CO[C@@H](C)c1c(Nc2ccc([C@H](N(C)C(=O)C3CCS(=O)(=O)CC3)C(F)(F)F)cc2)cnc2cc(Cl)nn12` the remaining binding was 77% (cell-free assay, competition with immobilised ligand; 1 µM).
For `COc1ccnn2ncc(-c3ccnc(N(C)C)n3)c12`, the remaining binding was 100% (binding; 1 µM).
For `c1cncc(-c2cccc(Nc3nccc(NC4CCCCC4)n3)c2)c1`, the remaining binding was 20% (binding, competition with immobilised ligand; 10 µM).
The remaining binding of `N[C@H]1CCN(c2nccc(-c3cnn4ncccc34)n2)C1` is reported as 85% (binding; 1 µM).
The remaining binding of `COc1ccc2c(O[C@@H]3C[C@H]4C(=O)N[C@]5(C(=O)O)CC5/C=C\CCCCC[C@H](NC(=O)OC5CCCC5)C(=O)N4C3)cc(-c3csc(NC(=O)C(C)C)n3)nc2c1C` (stereo partly shown) is reported as 100% (cell-free assay, competition with immobilised ligand; 1 µM).
For `CC1CCCN1c1nccc(-c2cnn3ncccc23)n1` (stereo not shown), the remaining binding was 100% (binding; 1 µM).
`O=C(c1ccc(Nc2nccc(-c3cc4ccccc4s3)n2)cc1)N1CCC(N2CCCC2)CC1` has a remaining binding of 65% (binding, competition with immobilised ligand; 1 µM).
